The results in this text go back to ChEMBL document CHEMBL4513216, “Probing the Open Global Health Chemical Diversity Library for Multistage-Active Starting Points for Next-Generation Antimalarials” (ACS Infect Dis, 2020).

Structures are written as SMILES.

The nature of this data set: Toxicity liver stage against HepG2, at 10uM. Format: cell-based. Also on record: test concentration 10 uM, cell line HepG2-A16-CD81EGFP. The conditions noted are these: human, HepG2-A16-CD81EGFP cells; read-out: INHIBITION
An outline of the steps: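 Uninfected HepG2-A16-CD81EGFP cells, 3 × 10^3 per well, 1536-well, plated on prespotted compound at 10 μM final, parasite-free screening media added to match infected plates; puromycin 10 μM positive, DMSO 0.5% negative; run in parallel with 48 h PbLuc assay at 37 °C, 5% CO2; viability by CellTiter-Glo luminescence, normalized to controls.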
On to `CCOC(=O)Cn1ccc2cc(NC(=O)N3CCSCC3)ccc21`, for which the cytotoxicity at 10 µM amounted to 9.68%.

Regarding `CCn1c(CC2CCN(C(=O)c3ccnn3C)CC2)n[nH]c1=O`, the cytotoxicity at 10 µM was -51.1%.

With `Cn1cnc(S(=O)(=O)N2CCCC2c2ccnc3nccn23)c1` (centres undefined), the cytotoxicity at 10 µM turned out to be 6.28%.

For `CN(C)CCOc1ccccc1N1CCN(C(=O)c2ccoc2)CC1`, the cytotoxicity at 10 µM was 24.8%.

Regarding `CCn1cc(NC(=O)C2CCN(Cc3noc(C(C)C)n3)CC2)cn1`, the cytotoxicity at 10 µM worked out at 0.89%.

Take `O=C1NC2(Cc3ccccc31)CN(CC1CCOCC1)C2`: the cytotoxicity at 10 µM came out at 14%.

In the case of `CN(C)C(=O)N1CCc2c(nnn2C)C1COCc1ccccc1` (centres undefined), the cytotoxicity at 10 µM is -8.39%.

On to `COCCNC(=O)[C@H]1C[C@@H]2CCN(Cc3ccncc3)C[C@H]2O1`, for which the cytotoxicity at 10 µM was determined as 2.6%.

As for `CN(C)Cc1csc(-c2nccn2Cc2ccsc2)c1`, the cytotoxicity at 10 µM was -2.47%.

On to `CC(C)CN1CCCn2nc(CNC(=O)Cc3cccc(O)c3)cc2C1`, for which the cytotoxicity at 10 µM came out at 4.69%.

On to `C[C@H]1C[C@@H]2CCN(Cc3ccco3)C[C@H]2O1`, for which the cytotoxicity at 10 µM is -80.1%.

As to `Cn1nc(C2CNCCO2)cc1CCOc1ccc(Cl)cc1` (centres undefined), the cytotoxicity at 10 µM was -7.72%.

Turning to `NCCC(Cc1ccccc1)c1ccco1` (centres undefined), the cytotoxicity at 10 µM was determined as 0.45%.

As for `CN(C(=O)Cc1ccc(NC(=O)NC2CCC2)cc1)c1ccccc1`, the cytotoxicity at 10 µM is -6.11%.

Take `Cc1ncsc1CN1CC[C@H]2OCC[C@@]2(C(=O)N2CCCC2)C1`: the cytotoxicity at 10 µM is 7.63%.

Regarding `Cc1cccc(CC(=O)NC2CCN(C(=O)NC(C)(C)C)CC2)c1`, the cytotoxicity at 10 µM is -10.4%.

Take `CC(Oc1ccc(C(=O)NCCNS(C)(=O)=O)cn1)c1ccccc1` (centres undefined): the cytotoxicity at 10 µM is 7.44%.

Take `Cc1nc(C)n(CC2CCCN2CCC(=O)NC2CCCC2)n1` (centres undefined): the cytotoxicity at 10 µM was -10.4%.

In the case of `Cc1nc(CN2CCN(CC(O)CN3CCOCC3)CC2)oc1C` (centres undefined), the cytotoxicity at 10 µM came to 5.92%.

As for `Cn1nnc2c1CCN(CC1CC1)C2COCc1ccccc1` (centres undefined), the cytotoxicity at 10 µM is 6.74%.

On to `Cc1ccc(C2CSCCN2C(=O)NCc2cccnc2)cc1` (centres undefined), for which the cytotoxicity at 10 µM came out at 5.48%.

With `NC(Cc1nc(-c2ccccc2)no1)c1ccccc1` (centres undefined), the cytotoxicity at 10 µM is -5.08%.

For `CN(C)c1ccc(C(=O)NCC2(c3ccccc3)CCOCC2)cc1`, the cytotoxicity at 10 µM worked out at 6.52%.

With `Cc1ccc(N2CC[C@H]3OCC[C@@]3(C(=O)NCC3CC3)C2)nn1`, the cytotoxicity at 10 µM worked out at 3.22%.

Turning to `Cc1nnc(NC(=O)NCc2ccc(OC3CCCC3)nc2)s1`, the cytotoxicity at 10 µM came to 0.141%.

Take `CC(C)Nc1nc(-c2ccccc2)nc2c1CCN(C(=O)CC#N)CC2`: the cytotoxicity at 10 µM is -104%.

Consider `COc1coc(C(=O)Nc2nc(-c3ccncc3)cs2)cc1=O`, for which the cytotoxicity at 10 µM is -7.97%.

Regarding `O=C(O)[C@@H]1CN(C(=O)CSCC2CC2)C[C@H]1c1ccccn1`, the cytotoxicity at 10 µM stood at 5.35%.

As to `Cc1ccc2cc(C(=O)N3CCCC3Cn3cccn3)[nH]c2c1` (centres undefined), the cytotoxicity at 10 µM is -7.39%.

`COc1cccc(-c2cc(CN)ccc2F)c1F`: the cytotoxicity at 10 µM was -12.4%.

As to `CCc1c(C)n(CC(C)=O)c2nc3ccccc3n2c1=O`, the cytotoxicity at 10 µM came to 5.44%.

On to `c1ccc(-n2ccc(CNCC3CCCN3c3cccnn3)n2)cc1` (centres undefined), for which the cytotoxicity at 10 µM is -10.2%.

In the case of `Cc1cnccc1CN1CC[C@@](C)(O)[C@H](Oc2cccc(F)c2)C1`, the cytotoxicity at 10 µM stood at 1.52%.

As for `CCc1nc(Cn2cncc(Br)c2=O)no1`, the cytotoxicity at 10 µM was -11.8%.

Consider `CCN(CC1CCOC1)C(=O)NCc1ccc(-n2cncn2)nc1` (centres undefined), for which the cytotoxicity at 10 µM came to 0.0529%.

In the case of `CN(Cc1ccc(C#N)cc1)Cc1noc(C(C)(C)C)n1`, the cytotoxicity at 10 µM was -2.09%.

For `COc1ccc(F)c(-c2nccn2CCN2CCCC2)c1`, the cytotoxicity at 10 µM was -11.8%.

For `CCC(=O)NCc1ccccc1Cn1ccnc1`, the cytotoxicity at 10 µM is -1.21%.

In the case of `O=C([C@@H](O)Cc1ccccc1)N1CCCn2cncc2C1`, the cytotoxicity at 10 µM is 2.55%.

For the compound `Cc1ccc(OC2(C(=O)NC(C)Cc3ccncc3)CCNCC2)cc1` (centres undefined), the cytotoxicity at 10 µM is -9.89%.

Turning to `Cc1ccccc1CS(=O)(=O)c1nnc(N2CCOCC2)s1`, the cytotoxicity at 10 µM is -9.61%.

As for `COCC(=O)N1CCN(Cc2csc(-c3ncccn3)n2)CC1`, the cytotoxicity at 10 µM is -11.3%.

Turning to `CC(=O)N1CCCC1CCc1ccc(Cl)nn1` (centres undefined), the cytotoxicity at 10 µM turned out to be 3.39%.

Consider `Cc1ccc(NC(=O)C2CSCN2C(=O)c2cnccn2)c(C)c1` (centres undefined), for which the cytotoxicity at 10 µM is -8.6%.

Regarding `CN(C)S(=O)(=O)N1CCC(C)(c2ncc(C(N)=O)s2)CC1`, the cytotoxicity at 10 µM is -0.318%.

`O=C(NCC1CC1)[C@H]1C[C@@H]2CCN(CCc3ccccc3)C[C@H]2O1`: the cytotoxicity at 10 µM was -75.5%.

In the case of `Cn1cc(CN2CCc3onc(COc4cccnc4)c3C2)cn1`, the cytotoxicity at 10 µM was determined as 4.78%.

Consider `Cc1cnn(CCNCC(=O)NCC2(c3ccccc3)CC2)c1`, for which the cytotoxicity at 10 µM came out at 5.58%.

On to `COCCN(C)C[C@@H]1CN(C(=O)c2cccc(C#N)c2)C[C@@H]1CO`, for which the cytotoxicity at 10 µM is 14.5%.

Consider `COc1ccc(F)cc1C(=O)N(C)Cc1cc(C)on1`, for which the cytotoxicity at 10 µM was determined as 0.35%.

Consider `Cc1cc(NC(=O)NCC(O)c2ccc(F)c(F)c2)n(C)n1` (centres undefined), for which the cytotoxicity at 10 µM is -21.1%.

Regarding `Cn1cc(CN2CCOC(Cc3cccc(F)c3)C2)cn1` (centres undefined), the cytotoxicity at 10 µM was -2.62%.

`CC1(C(=O)NC2CCCC2)CCCN(c2cnccn2)C1` (centres undefined): the cytotoxicity at 10 µM was -5.81%.

For `CS(=O)(=O)c1ccc(NC(=O)NCc2ccc(F)cc2)cn1`, the cytotoxicity at 10 µM was determined as 15.4%.

For the compound `Cc1cc(C)n(CC2CN(CC(=O)NC3CCCCC3)CCO2)n1` (centres undefined), the cytotoxicity at 10 µM is -5.17%.

Turning to `CN1N=C(C(=O)N2CCCC(CCc3ccccc3F)C2)CCC1=O` (centres undefined), the cytotoxicity at 10 µM was -6.67%.

For `Cc1nc(CN(C)C2CCN(Cc3nnc(C4CC4)o3)C2)no1` (centres undefined), the cytotoxicity at 10 µM is -5%.

With `Cc1ccc2c(ccn2CCC(=O)O)c1`, the cytotoxicity at 10 µM is -3.69%.

Turning to `CC(O)CN1CCC(CN(C)CC(=O)NC2CCOCC2)CC1` (centres undefined), the cytotoxicity at 10 µM was -3.33%.

For `CS(=O)(=O)N1CCCC(C(=O)N2CCOc3ccccc32)C1` (centres undefined), the cytotoxicity at 10 µM worked out at 0.421%.

As to `O=C1CCCCCN1Cc1cccc(OC(F)F)c1`, the cytotoxicity at 10 µM was -6.4%.

In the case of `O=c1[nH]c2ncccc2n1C1CCCCC1`, the cytotoxicity at 10 µM came to 3.16%.

Consider `CO[C@H]1CN(C(=O)OC(C)(C)C)CC1NCc1ccoc1` (some centres undefined), for which the cytotoxicity at 10 µM was -51.8%.

Turning to `O=C(c1ccc(Sc2ccccn2)cc1)N1CCCSCC1`, the cytotoxicity at 10 µM was 11.5%.

Take `CCC(NC1CCCC1)c1ccc(S(C)(=O)=O)cc1` (centres undefined): the cytotoxicity at 10 µM was -3.37%.

In the case of `CN(C)C(C(=O)N1CC(Oc2ccccc2F)C1)c1ccccc1F` (centres undefined), the cytotoxicity at 10 µM was -0.598%.

On to `Cn1nc(C(=O)NC2CC2)cc1NC(=O)C1CC1`, for which the cytotoxicity at 10 µM was -4.02%.

With `CC(CNS(C)(=O)=O)Oc1cccc(Cl)c1` (centres undefined), the cytotoxicity at 10 µM is 4.6%.

On to `CCOc1ncccc1CNC(=O)NCCNC(=O)c1ccco1`, for which the cytotoxicity at 10 µM turned out to be 1.16%.

Consider `CC(=O)NCCC(=O)Nc1cccc(N2CCN(CC3CC3)CC2)c1`, for which the cytotoxicity at 10 µM was -5.62%.

Take `CC(=O)c1nn(-c2ccccc2Cl)c(C)c1C(C)=O`: the cytotoxicity at 10 µM is 6.33%.

For `NS(=O)(=O)c1cnn(CCC(=O)N(Cc2ccccc2)C2CC2)c1`, the cytotoxicity at 10 µM was 4.53%.

`O=C(Nc1cc(C(F)(F)F)c[nH]c1=O)C1CCNCC1`: the cytotoxicity at 10 µM stood at 6.01%.

`CS(=O)(=O)N1CC(c2nc(N)ncc2-c2ccc(F)cc2)C1`: the cytotoxicity at 10 µM is -3.49%.

Consider `Cc1ccc(NC(=O)CNc2cccc3c2CCCC3)c(Br)c1`, for which the cytotoxicity at 10 µM worked out at 14.8%.

Regarding `COCC(=O)Nc1cnn(COc2ccc(F)cc2Cl)c1`, the cytotoxicity at 10 µM was -4.52%.

Consider `Cc1ccc(NC2(C(=O)NC(C)c3ncn[nH]3)CCCC2)cc1` (centres undefined), for which the cytotoxicity at 10 µM is 0.317%.

On to `Cc1cccc(C(C)(C)CNC(=O)CCSc2nnnn2C)c1`, for which the cytotoxicity at 10 µM was -1.09%.

For `Cc1cc(C)n(CC(=O)NCc2ccccn2)n1`, the cytotoxicity at 10 µM is 3.86%.

In the case of `COCCN1CC[C@@H]2O[C@H](COCc3csc(C)n3)CC[C@@H]21`, the cytotoxicity at 10 µM is -76.7%.

As for `COc1c(C)cnc(CNC(=O)CCOCC(C)C)c1C`, the cytotoxicity at 10 µM was -4.44%.

With `Cc1cc(C)cc(CN2CCN(C(=O)COCC3CCCO3)CC2=O)c1` (centres undefined), the cytotoxicity at 10 µM turned out to be 4.07%.

Take `O=C(c1cccc2ccnn12)N1CCC[C@H]1CN1CCCC1`: the cytotoxicity at 10 µM is -144%.

As to `Cn1ccc(CN2CCC(NC(=O)Cc3ccccc3)CC2)cc1=O`, the cytotoxicity at 10 µM was -9.75%.

Consider `CCCOCC(=O)N1CCCN(Cc2csc(CC)n2)CC1`, for which the cytotoxicity at 10 µM worked out at 3.78%.

`Cc1cc(C(=O)NCC2Cn3nnc(C)c3CO2)no1` (centres undefined): the cytotoxicity at 10 µM was -4.07%.

As for `Cc1ccccc1CNC(=O)Cc1c(C)nc2cc(=O)[nH]n2c1C`, the cytotoxicity at 10 µM was -2.35%.

As to `COc1ccc(OC2CCN(C(=O)C3CCCN(C)C3)CC2)cc1` (centres undefined), the cytotoxicity at 10 µM was -59.6%.

Regarding `CCOC1CCC2(CCN(C(=O)c3c[nH]cn3)CC2)c2ccccc21` (centres undefined), the cytotoxicity at 10 µM worked out at 7.5%.

As to `NC(=O)c1cccc(CNCC=Cc2ccccc2)c1`, the cytotoxicity at 10 µM worked out at 5.62%.

For `COCCN1C[C@@H]2[C@@H](OC)CCN(Cc3ccsc3)[C@@H]2C1`, the cytotoxicity at 10 µM is 2.78%.

With `CCSCC(C)NCc1nncn1C1CCCCC1` (centres undefined), the cytotoxicity at 10 µM was found to be 15.3%.

Take `Cn1cc(CNC(=O)C2CCCN(Cc3cccc(F)c3)C2)cn1` (centres undefined): the cytotoxicity at 10 µM stood at 3.44%.

As to `CC(O)c1cn(Cc2ccc(Cl)cc2)nn1` (centres undefined), the cytotoxicity at 10 µM was found to be 8.75%.

As to `COc1ccccc1NC(=O)N(CCO)Cc1ccsc1`, the cytotoxicity at 10 µM was -1.05%.

As to `Cc1cccc(CN2CCN(C(=O)c3cccnc3O)CC2)c1`, the cytotoxicity at 10 µM came out at 1.73%.

With `O=C1CC(c2ccc(O)cc2)c2c(n3ccsc3nc2=O)N1` (centres undefined), the cytotoxicity at 10 µM was -3.12%.

Turning to `NC(=O)CCCNC(=O)Cc1cccc(I)c1`, the cytotoxicity at 10 µM is -3.71%.

As to `CC(C(=O)NCc1ccc(N2CCCC2)nc1)n1cncn1` (centres undefined), the cytotoxicity at 10 µM is -22.4%.
